In ChEMBL document CHEMBL1153465, “C5-Modified nucleosides exhibiting anticancer activity” (Bioorg Med Chem Lett, 2009):

Experiments:
Assay type in all cases: functional
[1] = system: HCT-15; assay: Cytotoxicity against human HCT15 cells at 10 uM by SRB assay
Outline: (§1)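 Growth inhibition measured at one fixed test concentration by sulforhodamine B assay. Cells were kept in RPMI 1640 plus 5% fetal bovine serum at 37 °C under humidified 5% CO₂. Adriamycin served as positive control. Results are given as […] of cancer cell growth.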

[2] = system: MDA-MB-231; assay: Cytotoxicity against human MDA-MB-231 cells at 10 uM by SRB assay; outline: as §1
[3] = system: NCI-H23; assay: Cytotoxicity against human NCI-H23 cells at 10 uM by SRB assay; outline: as §1
[4] = system: PC-3; assay: Cytotoxicity against human PC3 cells at 10 uM by SRB assay; outline: as §1
[5] = system: HCT-15; assay: Cytotoxicity against human HCT15 cells by SRB assay
[6] = system: MDA-MB-231; assay: Cytotoxicity against human MDA-MB-231 cells by SRB assay
[7] = system: NCI-H23; assay: Cytotoxicity against human NCI-H23 cells by SRB assay
[8] = system: NUGC-3; assay: Cytotoxicity against human NUGC3 cells by SRB assay
[9] = system: PC-3; assay: Cytotoxicity against human PC3 cells by SRB assay
[10] = system: ACHN; assay: Cytotoxicity against human ACHN cells by SRB assay

## CC(=O)OC[C@H]1O[C@@H](n2cc(-c3cc(-c4ccc(C(C)(C)C)cc4)no3)c(=O)[nH]c2=O)C[C@@H]1OC(C)=O
[1]
  growth, % of control at 10 µM: 53.8%
[2]
  growth, % of control at 10 µM: 69.3%
[3]
  growth, % of control at 10 µM: 112%
[4]
  growth, % of control at 10 µM: 27.5%

## CCCCCCCCc1cc(-c2cn([C@H]3C[C@H](O)[C@@H](CO)O3)c(=O)[nH]c2=O)on1
[1]
  growth, % of control at 10 µM: 88.2%
[2]
  growth, % of control at 10 µM: 96.7%
[3]
  growth, % of control at 10 µM: 120%
[4]
  growth, % of control at 10 µM: 77.3%

## COc1cccc2c1C(=O)c1c(O)c3c(c(O)c1C2=O)C[C@@](O)(C(=O)CO)C[C@@H]3O[C@H]1C[C@H](N)[C@H](O)[C@H](C)O1 [DOXORUBICIN]
[5]
  GI50: 1640 nM
[6]
  GI50: 610 nM
[7]
  GI50: 510 nM
[8]
  GI50: 250 nM
[9]
  GI50: 730 nM
[10]
  GI50: 410 nM

## CC(=O)OC[C@H]1O[C@@H](n2cc(-c3cn(Cc4ccc(C(C)C)cc4)nn3)c(=O)[nH]c2=O)C[C@@H]1OC(C)=O
[1]
  growth, % of control at 10 µM: 96.5%
[2]
  growth, % of control at 10 µM: 98.1%
[3]
  growth, % of control at 10 µM: 86.7%
[4]
  growth, % of control at 10 µM: 91.3%

## CCc1ccc(Cn2cc(-c3cn([C@H]4C[C@H](OC(C)=O)[C@@H](COC(C)=O)O4)c(=O)[nH]c3=O)nn2)cc1
[1]
  growth, % of control at 10 µM: 88%
[2]
  growth, % of control at 10 µM: 97.7%
[3]
  growth, % of control at 10 µM: 77.2%
[4]
  growth, % of control at 10 µM: 91.2%

## CCCc1cc(-c2cn([C@H]3C[C@H](OC(C)=O)[C@@H](COC(C)=O)O3)c(=O)[nH]c2=O)on1
[1]
  growth, % of control at 10 µM: 98.8%
[2]
  growth, % of control at 10 µM: 102%
[3]
  growth, % of control at 10 µM: 96.9%
[4]
  growth, % of control at 10 µM: 88.1%

## CC(=O)OC[C@H]1O[C@@H](n2cc(-c3cn(Cc4ccc(C(C)(C)C)cc4)nn3)c(=O)[nH]c2=O)C[C@@H]1OC(C)=O
[1]
  growth, % of control at 10 µM: 94.2%
[2]
  growth, % of control at 10 µM: 105%
[3]
  growth, % of control at 10 µM: 106%
[4]
  growth, % of control at 10 µM: 90.4%

## CCCCc1ccc(-c2cc(-c3cn([C@H]4C[C@H](OC(C)=O)[C@@H](COC(C)=O)O4)c(=O)[nH]c3=O)on2)cc1
[1]
  growth, % of control at 10 µM: 71.4%
[2]
  growth, % of control at 10 µM: 72.2%
[3]
  growth, % of control at 10 µM: 97.4%
[4]
  growth, % of control at 10 µM: 30.4%

## CC(=O)OC[C@H]1O[C@@H](n2cc(-c3cn(Cc4ccccc4)nn3)c(=O)[nH]c2=O)C[C@@H]1OC(C)=O
[1]
  growth, % of control at 10 µM: 92.3%
[2]
  growth, % of control at 10 µM: 102%
[3]
  growth, % of control at 10 µM: 98.2%
[4]
  growth, % of control at 10 µM: 92.1%

## CCCCCc1cc(-c2cn([C@H]3C[C@H](OC(C)=O)[C@@H](COC(C)=O)O3)c(=O)[nH]c2=O)on1
[1]
  growth, % of control at 10 µM: 98.7%
[2]
  growth, % of control at 10 µM: 91.5%
[3]
  growth, % of control at 10 µM: 88.9%
[4]
  growth, % of control at 10 µM: 93.9%

## CC(=O)OC[C@H]1O[C@@H](n2cc(-c3cc(-c4ccccc4)no3)c(=O)[nH]c2=O)C[C@@H]1OC(C)=O
[1]
  growth, % of control at 10 µM: 92.2%
[2]
  growth, % of control at 10 µM: 95%
[3]
  growth, % of control at 10 µM: 91.4%
[4]
  growth, % of control at 10 µM: 85.5%

## CC(=O)OC[C@H]1O[C@@H](n2cc(-c3cc(C)no3)c(=O)[nH]c2=O)C[C@@H]1OC(C)=O
[1]
  growth, % of control at 10 µM: 102%
[2]
  growth, % of control at 10 µM: 106%
[3]
  growth, % of control at 10 µM: 101%
[4]
  growth, % of control at 10 µM: 92.4%

## CC(C)(C)c1ccc(Cn2cc(-c3cn([C@H]4C[C@H](O)[C@@H](CO)O4)c(=O)[nH]c3=O)nn2)cc1
[1]
  growth, % of control at 10 µM: 96.9%
[2]
  growth, % of control at 10 µM: 106%
[3]
  growth, % of control at 10 µM: 95%
[4]
  growth, % of control at 10 µM: 92.3%

## CC(=O)OC[C@H]1O[C@@H](n2cc(-c3cc(-c4ccc(C(C)C)cc4)no3)c(=O)[nH]c2=O)C[C@@H]1OC(C)=O
[1]
  growth, % of control at 10 µM: 80.9%
[2]
  growth, % of control at 10 µM: 83.2%
[3]
  growth, % of control at 10 µM: 108%
[4]
  growth, % of control at 10 µM: 50.3%

## CCc1ccc(-c2cc(-c3cn([C@H]4C[C@H](OC(C)=O)[C@@H](COC(C)=O)O4)c(=O)[nH]c3=O)on2)cc1
[1]
  growth, % of control at 10 µM: 92.2%
[2]
  growth, % of control at 10 µM: 97.4%
[3]
  growth, % of control at 10 µM: 92.7%
[4]
  growth, % of control at 10 µM: 62.8%

## O=c1[nH]c(=O)n([C@H]2C[C@H](O)[C@@H](CO)O2)cc1-c1cn(Cc2ccccc2)nn1
[1]
  growth, % of control at 10 µM: 88.3%
[2]
  growth, % of control at 10 µM: 103%
[3]
  growth, % of control at 10 µM: 97.5%
[4]
  growth, % of control at 10 µM: 92.1%

## CC(C)(C)c1ccc(-c2cc(-c3cn([C@H]4C[C@H](O)[C@@H](CO)O4)c(=O)[nH]c3=O)on2)cc1
[1]
  growth, % of control at 10 µM: 79.8%
[2]
  growth, % of control at 10 µM: 102%
[3]
  growth, % of control at 10 µM: 98.9%
[4]
  growth, % of control at 10 µM: 87.9%
